The record followed here is ChEMBL document CHEMBL2203058, “Isolation of steroidal glycosides from the Caribbean sponge Pandaros acanthifolium” (J Nat Prod, 2012).

For series [1], the system named is U-373MG ATCC. The series is described as follows: (§1) Antioxidant activity in human U373 cells assessed as increase of antioxidant response element-mediated phase 2 protein expression at 25 ug/ml after 24 hrs by luciferase reporter gene assay relative to control. The series is classed as functional. The method in brief: (§2)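 U373 astrocytoma cells stably carrying firefly luciferase under ARE control, grown in DMEM with 10% FCS and antibiotics. 5 × 10^4 cells/well seeded in quadruplicate, exposed 24 h to 25, 10, 5 or 2.5 μg/mL glycoside, then luciferase read. Controls: mock-treated and DMSO 0.25% v/v. Activity expressed as fold change versus 25 μM tert-butylhydroquinone; >2-fold over TBHQ scored a hit.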

Series [2] has as its system U-373MG ATCC. The series is described as follows: Cytoprotective activity in H2O2-stimulated human U373 cells assessed as increase of SOD activity treated 24 hrs before H2O2 stimulation measured after 24 hrs. The series is classed as functional, cell-based. In outline:
(§3)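 U373 cells at 2 × 10^4/well in quadruplicate, pretreated 24 h with 25, 10, 5 or 2.5 μg/mL glycoside. Media replaced with fresh media containing glycoside plus 300 μM H2O2 for 24 h more. Cells PBS-washed, lysed by three freeze–thaw cycles, centrifuged; SOD (WST-1/xanthine oxidase inhibition, […], against SOD standard curve) or GPx measured by colorimetric kits.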

Series [3] can be described thus: Antioxidant activity in human U373 cells assessed as increase of antioxidant response element-mediated phase 2 protein expression after 24 hrs by luciferase reporter gene assay relative to TBHQ. The series is classed as functional, U-373MG ATCC. In outline: as §2
The nature of series [4]: Cytotoxicity against human U373 cells. The class given is cell-based. The following applies: u-373mg atcc. In outline: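 Viability measured by MTT tetrazolium reduction in parallel reporter U373 cultures under the reporter assay conditions: 24 h with 25, 10, 5 or 2.5 μg/mL glycoside, quadruplicate wells.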
Series [5] has as its system U-373MG ATCC. As to the kind of experiment: Cytoprotective activity in human U373 cells assessed as effect of H2O2-stimulated lipid peroxidation assay at 2.5 to 25 ug/ml treated 24 hrs before H2O2 stimulation measured after 24 hrs by TBARS assay. The class given is functional, cell-based. In outline:
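U373 cells at 2 × 10^4/well in quadruplicate, 24 h pretreatment with 25, 10, 5 or 2.5 μg/mL glycoside, then 24 h in fresh media with glycoside and 300 μM H2O2. PBS-washed cells lysed by freeze–thaw; uncentrifuged lysate assayed for TBARS (MDA–TBA adduct, A532), calibrated with MDA 0–100 nmol/mL, reported as MDA equivalents. Mock and 0.25% DMSO controls.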

Series [6] deals with U-373MG ATCC. The series is described as follows: Cytoprotective activity in H2O2-stimulated human U373 cells assessed as increase of glutathione peroxidase activity treated 24 hrs before H2O2 stimulation measured after 24 hrs. The series is classed as functional, cell-based. In outline:
as §3

In series [7] the test system is U-373MG ATCC. As to the kind of experiment: Antioxidant activity in human U373 cells assessed as increase of antioxidant response element-mediated phase 2 protein expression after 24 hrs by luciferase reporter gene assay. The series is classed as functional, cell-based. The method in brief:
as §2

A short description of series [8]: as §1. The series is classed as functional, U-373MG ATCC. The method in brief: as §2
Series [9] concerns xenobiotic response element (XRE)-mediated transcriptional activity. As to the kind of experiment: Toxicity in human U373 cells assessed as effect on xenobiotic response element-mediated activity at 2.5 to 25 ug/ml after 24 hrs by luciferase reporter gene assay. The class given is cell-based, U-373MG ATCC. As to conditions: read-out: FC. In outline:
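XRE counterscreen: U373 astrocytoma cells stably carrying a luciferase cassette driven by the xenobiotic response element, grown in DMEM with 10% FCS and antibiotics. 5 × 10^4 cells/well in quadruplicate, 24 h with 25, 10, 5 or 2.5 μg/mL glycoside, then luciferase activity measured. Mock and DMSO (0.25% v/v) controls.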

The subject of series [10] is U-373MG ATCC. The series is described as follows: Cytoprotective activity in H2O2-stimulated human U373 cells assessed as increase of SOD activity at 2.5 to 25 ug/ml treated 24 hrs before H2O2 stimulation measured after 24 hrs. The series is classed as functional, cell-based. In outline:
as §3

Series [11] has as its system U-373MG ATCC. The series is described as follows: Cytoprotective activity in H2O2-stimulated human U373 cells assessed as increase of glutathione peroxidase activity at 2.5 to 25 ug/ml treated 24 hrs before H2O2 stimulation measured after 24 hrs. The series is classed as functional, cell-based. The method in brief:
as §3

SMILES strings stand for the structures. The source made the active and inactive calls. No cut-off for these calls is given here.

Regarding `CC(C)(C)c1cc(O)ccc1O`, the outcome in series [1] was Active.
Regarding `CC(=O)O[C@H]1[C@@H](O[C@@H]2O[C@@H](C)[C@H](O)[C@@H](O)[C@H]2O)[C@H]2[C@@H]3CC[C@H]4C[C@@H](O[C@H]5O[C@@H](CO)[C@H](O)[C@@H](O)[C@@H]5O[C@@H]5O[C@@H](C)[C@H](O)[C@@H](O)[C@H]5O)CC[C@]4(C)[C@H]3CC[C@]2(C)[C@H]1[C@H](C)CCCC(C)C` [ACANTHIFOLIOSIDE G], the Activity result in [2] was “Dose-dependent effect”; in series [4] it was “Non-toxic”; in series [6], “Dose-dependent effect”; in series [7], “Dose-dependent effect”. Moreover, the figures for the “fold change (FC)” value in series [3] and in series [8] were 2 and 2.27, respectively. In addition, in series [5], the outcome was inactive. The fold induction at 24 h in [9] was over 2.
As to `CC[C@H](C(C)C)[C@@H](O)C[C@@H](C)[C@H]1[C@@H](OC(C)=O)[C@@H](O[C@@H]2O[C@@H](C)[C@H](O)[C@@H](O)[C@H]2O)[C@H]2[C@@H]3CC=C4C[C@@H](O[C@H]5O[C@@H](CO)[C@H](O)[C@@H](O)[C@@H]5O[C@@H]5O[C@@H](C)[C@H](O)[C@@H](O)[C@H]5O)CC[C@]4(C)[C@H]3CC[C@@]21C` [ACANTHIFOLIOSIDE J], the outcome in series [10] and in [11] was Active. Further, the “fold change (FC)” value in [8] is 1.52.
